Assay results: ChEMBL document CHEMBL3352171, “Synthesis and biological evaluation of andrographolide analogues as anti-cancer agents” (Eur J Med Chem, 2014)
Active and inactive are the calls of the source. No cut-off for these calls is given here.

Assays:
HEK293 [1] = assay: Cytotoxicity against HEK293 cells after 48 hrs by MTT assay; assay type: functional; conditions: Homo sapiens, HEK293, 48 h; read-out: LC50 (the source's name)
Method in brief: (§1)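 Cells seeded at 10,000 per well and exposed to increasing compound concentrations for 48 h. After a PBS wash, MTT (2.5 mg/mL) was added for 6 h at 37 °C, then detergent (10% NP-40, 4 mM HCl), and absorbance was read at 570 nm. LC50 is the concentration causing 50% cell death. Values are means of three independent experiments.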

Vero = assay: Cytotoxicity against african green monkey Vero cells after 48 hrs by MTT assay; assay type: cell-based; conditions: chlorocebus sabaeus; method in brief: as §1
[2] = Retention time of the compound by HPLC method; assay type: physicochemical
MCF7 = assay: Cytotoxicity against human MCF7 cells after 48 hrs by MTT assay; assay type: functional; conditions: MCF7, 48 h, read-out: LC50 (the source's name); method in brief: as §1
[3] = Cytotoxicity against human MCF10A cells after 48 hrs by MTT assay; assay type: cell-based; conditions: mcf-10a; method in brief: as §1
HEK293 [4] = assay: Increase in caspase-3 expression in HEK293 cells at LC50 level after 48 hrs by immunocytochemistry; assay type: functional, cell-based; conditions: Homo sapiens
HEK293 [5] = assay: Increase in Bax expression in HEK293 cells at LC50 level after 48 hrs by Western blot method; assay type: functional, cell-based; conditions: Homo sapiens
HEK293 [6] = assay: Reduction in Bcl-xL expression in HEK293 cells at LC50 level after 48 hrs by Western blot method; assay type: functional, cell-based; conditions: Homo sapiens
HEK293 [7] = assay: Increase in PARP cleavage in HEK293 cells at LC50 level after 48 hrs by Western blot method; assay type: functional, cell-based; conditions: Homo sapiens
HEK293 [8] = assay: Increase in p53 expression in HEK293 cells at LC50 level after 48 hrs by Western blot method; assay type: functional, cell-based; conditions: Homo sapiens
HEK293 [9] = assay: Reduction in NFkappaB expression in HEK293 cells at LC50 level after 48 hrs by Western blot method; assay type: functional, cell-based; conditions: Homo sapiens
HEK293 [10] = assay: Increase in Bax expression in p53 deficient HEK293 cells at LC50 level after 48 hrs by Western blot method; assay type: functional, cell-based; conditions: Homo sapiens
HEK293 [11] = assay: Reduction in Bcl-xL expression in p53 deficient HEK293 cells at LC50 level after 48 hrs by Western blot method; assay type: functional, cell-based; conditions: Homo sapiens
HEK293 [12] = assay: Increase in PARP cleavage in p53 deficient HEK293 cells at LC50 level after 48 hrs by Western blot method; assay type: functional, cell-based; conditions: Homo sapiens
HEK293 [13] = assay: Increase in p53 expression in p53 deficient HEK293 cells at LC50 level after 48 hrs by Western blot method; assay type: functional, cell-based; conditions: Homo sapiens
HEK293 [14] = assay: Reduction in NFkappaB expression in p53 deficient HEK293 cells at LC50 level after 48 hrs by Western blot method; assay type: functional, cell-based; conditions: Homo sapiens

Row | SMILES | CC50 (HEK293 [1]) | LC50 (Vero) | Retention_time [2] | other results
1 | O=c1[nH]cc(F)c(=O)[nH]1 [FLUOROURACIL] | 25 µM | – | – | –
2 | C[C@]1(CO)[C@H]2CC[C@]3(CO3)[C@@H](C/C=C3/C(=O)OC[C@H]3OC(=O)CBr)[C@]2(C)CC[C@H]1O | 24 µM | 32 µM | 27.2 min | –
3 | C=C1CC[C@@H]2[C@]3(C)COC(C)(C)O[C@@H]3CC[C@@]2(C)[C@@H]1C/C=C1/C(=O)OC[C@H]1OC(=O)CI | 20 µM | 48 µM | – | –
4 | C[C@]1(CO)[C@H]2CC[C@]3(CO3)[C@@H](C/C=C3/C(=O)OC[C@H]3OC(=O)CCl)[C@]2(C)CC[C@H]1O | 18 µM | 43 µM | 36.5 min | –
5 | C[C@]1(CO)[C@H]2CC[C@@]3(CO3)[C@@H](C/C=C3/C(=O)OC[C@H]3OC(=O)CBr)[C@]2(C)CC[C@H]1O | 16 µM | 29 µM | 27.8 min | –
6 | C=C1CC[C@@H]2[C@]3(C)COC(C)(C)O[C@@H]3CC[C@@]2(C)[C@@H]1C/C=C1/C(=O)OC[C@H]1OC(=O)CCl | 19 µM | 42 µM | – | –
7 | C=C1CC[C@@H]2[C@]3(C)COC(C)(C)O[C@@H]3CC[C@@]2(C)[C@@H]1C/C=C1/C(=O)OC[C@H]1OC(=O)CBr | 17 µM | 36 µM | – | –
8 | C=C1CC[C@@H]2[C@](C)(CO)[C@H](O)CC[C@@]2(C)[C@@H]1C/C=C1/C(=O)OC[C@H]1O [ANDROGRAPHOLIDE] | 25 µM | < 40 µM | – | CC50 (MCF7): 16 µM; LC50 [3]: > 40 µM; Activity (HEK293 [4]): Active; Activity (HEK293 [5]): Active; Activity (HEK293 [6]): Active; Activity (HEK293 [7]): Active; Activity (HEK293 [8]): Active; Activity (HEK293 [9]): Active; Activity (HEK293 [10]): inactive; Activity (HEK293 [11]): inactive; Activity (HEK293 [12]): inactive; Activity (HEK293 [13]): inactive; Activity (HEK293 [14]): inactive
